Assay: Toxicity liver stage against HepG2, at 10uM
Assay type: cell-based
Set-up: test concentration 10 uM, cell line HepG2-A16-CD81EGFP
Conditions: human, HepG2-A16-CD81EGFP cells; read-out: INHIBITION
Summary of the method: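 Uninfected HepG2-A16-CD81EGFP cells, 3 × 10^3 per well, 1536-well, plated on prespotted compound at 10 μM final, parasite-free screening media added to match infected plates; puromycin 10 μM positive, DMSO 0.5% negative; run in parallel with 48 h PbLuc assay at 37 °C, 5% CO2; viability by CellTiter-Glo luminescence, normalized to controls.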

| Structure (SMILES) | cytotoxicity at 10 µM [%] |
| --- | --- |
| CCOc1ccc(OCC(O)CN2CCN(S(C)(=O)=O)CC2)cc1 (configuration not stated) | -36.8 |
| CS(=O)(=O)NCC1CCCN(C(=O)Nc2ccccc2N2CCCC2)C1 (configuration not stated) | -139 |
| COc1cccc(N2CC3(CCN(Cc4nccn4C)C3)CC2=O)c1 (configuration not stated) | -83 |
| Cc1nc2c(c(N3CCN(c4ncccc4C(N)=O)CC3)n1)CCNC2 | -4.69 |
| Cn1ccc(CNC(=O)N2CCC(C3(C)OCCO3)CC2)c1 | 3.15 |
| O=C(NCCc1ccn(-c2ccccc2)n1)N1CCSCC1 | -2.71 |
| CS(=O)(=O)NCCN1CCCC1c1noc(C2CC2)n1 (configuration not stated) | -23.7 |
| Cc1cnn(CCNC(C)c2nnc(-c3cccc(Cl)c3)o2)c1 (configuration not stated) | -1.41 |
| O=C1CCCN1c1cccc(CNCc2cc(F)ccc2F)c1 | 15.8 |
| c1cncc(-c2nnc(C3(c4ccc5c(c4)OCO5)CCOCC3)o2)c1 | 4.02 |
| Cn1nc(CN2CCCC2)c2c1CN(C(=O)c1cccnc1)CC2 | -146 |
| Cc1noc([C@@H]2CC[C@@H]3[C@@H](CCN3S(C)(=O)=O)O2)n1 | -2.16 |
| O=C(c1[nH]nc(C2CC2)c1Cl)N1CCN(C2CC2)C(=O)C1 | -4.81 |
| CN(CC(=O)Nc1cc(-c2cc(Cl)cc(Cl)c2)[nH]n1)S(C)(=O)=O | 6.72 |
| C[C@@H]1CN(C2CCOC2)C[C@]12CCN(Cc1cccnc1)C2=O (some centres not stated) | -106 |
| O=C(O)c1ccccc1-c1ccc(CNC(=O)C2CCOCC2)cc1 | 1.33 |
| CCOCC(=O)N(C)c1ccc(F)c(Cl)c1 | -3.99 |
| CC(C)n1c(=O)[nH]c2cn(-c3ccc(Cl)cc3)c(=O)n21 | -0.769 |
| Cc1ncc(-c2ccnc(N[C@@H](C)CO)n2)c(C2CCCCC2)n1 | -20.7 |
| COc1ccc(C2(C(=O)NC3CCc4nccn4C3)CCCC2)cc1 (configuration not stated) | 4.48 |
| CN(C)c1cnn(CC(=O)N2CCN(Cc3cccs3)CC2)c(=O)c1 | 1.72 |

| Structure (SMILES) | cytotoxicity at 10 µM [%] |
| --- | --- |
| O=S(=O)(Cc1ccccc1Cl)NCCCN1CCCC1 | -4.54 |
| CN(CCc1ccccc1)C(=O)c1cc(CN2CCC(O)CC2)on1 | -2.92 |
| O=C1CCC2(CCOC2)CN1CCCOc1cccnc1 (configuration not stated) | -16.1 |
| COCCN1CC(=O)c2sc(NCc3ccccc3)nc2C1 | -6.77 |
| O=C(NCc1cnc2n1CCN(CC1CC1)CC2)C1CCC1 | -12.9 |
| COCC(=O)NCc1cc(=O)n2c(n1)CN(C)CCC2 | -103 |
| COC(=O)CC1c2cccnc2C(=O)N1Cc1ccccc1 (configuration not stated) | 1.19 |
| COCCN(CC1CCCN(C2Cc3ccccc3C2)C1)C(=O)CO (configuration not stated) | -6.93 |
| CCc1c(NCc2cccnc2)cnn1CC(C)C | -0.625 |
| Cc1oncc1C(=O)N1CCC2(CC1)CC(c1ccccc1)C(=O)N2C (configuration not stated) | -14.5 |
| CN1CCCC1CCNC(=O)c1ccccc1-n1cc(CN)cn1 (configuration not stated) | 3.44 |
| Cc1ccc(C(CC(=O)O)NC(=O)CCc2cccs2)cc1 (configuration not stated) | -4.32 |
| Cn1ccnc1CNC[C@H]1Cn2cc(-c3ccccc3)nc2CO1 | -6.09 |
| CC(=O)N1CC[C@H]2[C@H](C[C@@H](CN3CCCC3)N2c2nccs2)C1 | 1.84 |
| Cn1nc2c(cc1=O)CN(Cc1nc(-c3cccs3)no1)CC2 | -2.82 |
| O=C(Nc1c(N2CCCC2)cccc1N1CCCC1)c1cnsn1 | -43 |
| Cc1ccc(CN2CCC3(CC2)CN(c2ccccc2)C(=O)CO3)o1 | -116 |
| c1csc(CN2Cc3nccn3CC(Cn3cncn3)C2)c1 (configuration not stated) | -136 |
| CC(C)c1nc(C2CCCN2C(=O)c2cc(Cl)c[nH]2)no1 (configuration not stated) | 0.585 |
| Cn1ccc(C(=O)N(CC(F)F)c2cccc(Cl)c2)cc1=O | 0.541 |
| Cc1nn(CCO)cc1CN1CCC(C(C)N2CCCC2)CC1 (configuration not stated) | -1.04 |

| Structure (SMILES) | cytotoxicity at 10 µM [%] |
| --- | --- |
| CNC(=O)C1Cc2ccccc2CN1CCC#N (configuration not stated) | 6.35 |
| c1ccc(Cn2cccn2)c(CN2CCCCC2CCn2ccnc2)c1 (configuration not stated) | -12 |
| CCCS(=O)(=O)N1CCC2(CC1)CCn1c(-c3cnn(C)c3)cnc12 | -142 |
| CN(C)C(=O)CN1C(=O)CO[C@@H]2CN(c3ccccn3)C[C@H]21 | 12.3 |
| Cc1nonc1CN(C)Cc1nc(-c2cccc(F)c2F)oc1C | -2.71 |
| Cn1ccc(C(=O)NCc2ccc(N3CCCC3)nc2)cc1=O | 0.12 |
| CC(NCc1ccc(F)cc1)c1ccc(S(C)(=O)=O)cc1 (configuration not stated) | 12.6 |
| CC(=O)NCC1CCN(Cc2nc(C3CC3)no2)CC1 | -4.12 |
| Cc1ccc2c(c1)C1(CCNCC1)CC2OCC1CC1 (configuration not stated) | 6.13 |
| CC(c1ccc(F)cc1F)N1CCN(CCN2CCCC2=O)CC1 (configuration not stated) | -5.61 |
| Cc1ccc(OC2(C(=O)O)CCN(C(=O)c3nc(C)oc3C)CC2)cn1 | -9.41 |
| CCc1nc(CCn2ccnc2-c2nccn2C)no1 | -50.2 |
| Cc1cc(CN(C)C(=O)NCC2CCS(=O)(=O)C2)no1 (configuration not stated) | -0.874 |
| Cc1nc(-c2ccccc2)n(CC(=O)NC(C)C2CC2)n1 (configuration not stated) | 7.44 |
| CN1CCN(C(=O)c2cc3sccc3n2Cc2ccccc2F)CC1 | 1.94 |
| CCn1cnnc1CNC(=O)N1CCN(c2cccc(C)c2)CC1 | -3.42 |
| CCN1CCN(c2ccc(F)cc2C(C)NCc2cscn2)CC1 (configuration not stated) | -10.3 |
| Cn1ncc(N2CCC(CNC3Cc4ccccc4C3)C2)cc1=O (configuration not stated) | -6 |
| c1ncn(CC2CCCN2Cc2cn3ccsc3n2)n1 (configuration not stated) | -10.1 |
| O=S1(=O)C[C@@H]2[C@H](C1)N(Cc1ncc[nH]1)CCN2C/C=C/c1ccccc1 | 11.2 |
| COc1ccc(OC)c(-c2nc(CN(C)Cc3noc(C)n3)c(C)o2)c1 | -3.7 |

| Structure (SMILES) | cytotoxicity at 10 µM [%] |
| --- | --- |
| COc1cccc(CN2CCOC(Cn3nc(C)cc3C)C2)c1 (configuration not stated) | 7.83 |
| CCC1CCCCCN1C(=O)c1nnc2ccccc2c1N (configuration not stated) | 7.85 |
| Cn1c(CN2CC[C@](C)(O)C(C)(C)C2)cc2ccccc21 | -3.6 |
| COc1ccc(CN2C[C@H]3CN(c4ccsc4)C(=O)[C@H]3C2)cc1 | 22.8 |
| NC(=O)CCn1cc(CNCCCc2ccccc2O)c2ccccc21 | 8.92 |
| CNS(=O)(=O)c1ccc(CNC(=O)C2CCCN(C)C2)cc1 (configuration not stated) | -10.5 |
| CCc1c(C)n(CC(C)=O)c2nc3ccccc3n2c1=O | 5.44 |
| COCCC1(C(=O)O)CCCN(C(=O)c2cc(Cl)ccc2F)C1 (configuration not stated) | -2.79 |
| CCc1nnc(NCc2cccc(OC)c2OC)o1 | 6.79 |
| Cc1ccc(CN2CCC3(CC(C(=O)NCC4CC4)=NO3)C2)s1 (configuration not stated) | 5.92 |
| Cc1cc(CNC2CCCN(c3cccnn3)C2)no1 (configuration not stated) | -15 |
| CN1CC(c2ccccc2)C2(CCN(C(=O)c3ccc[nH]3)CC2)C1=O (configuration not stated) | 9.25 |
| COCC1CN(C(=O)c2cccn2C)Cc2c1cnn2CC1CC1 (configuration not stated) | 8.07 |
| Cc1cnc(C(=O)N2CC(=O)N(c3ccccc3Cl)CC2C)cn1 (configuration not stated) | -8.23 |
| CN(Cc1cc(F)ccc1C#N)CC(C)(CO)CO | -10.4 |
| Cc1cnn(CC2CN(Cc3nc4ccccc4n3C)CCO2)c1 (configuration not stated) | 0.338 |
| CNc1cncc(C2CCCN2C(=O)c2ccc3nc(C)[nH]c3c2)n1 (configuration not stated) | -8.94 |
| Cc1noc(C)c1C(=O)N1CCC2(CC(N(C)c3ccncn3)C2)C1 (configuration not stated) | -5.94 |
| O=C(CCS(=O)(=O)C1CCCC1)NCCc1ccc2c(c1)OCCO2 | -1.29 |

Reference: ChEMBL document CHEMBL4513216, “Probing the Open Global Health Chemical Diversity Library for Multistage-Active Starting Points for Next-Generation Antimalarials” (ACS Infect Dis, 2020)
